From ChEMBL document CHEMBL1142242, “Indanylacetic acid derivatives carrying 4-thiazolyl-phenoxy tail groups, a new class of potent PPAR alpha/gamma/delta pan agonists: synthesis, structure-activity relationship, and in vivo efficacy” (J Med Chem, 2007) come the findings set out here.

Structures are written as SMILES. A value given as a limit tells only on which side of the number the result lay.

A word on the EC50: it is the concentration giving half of the maximal effect.

Assay [1] addresses T1, Peroxisome proliferator-activated receptor alpha (Homo sapiens, UniProt Q07869).
T1 sequence (Q07869 whole entry): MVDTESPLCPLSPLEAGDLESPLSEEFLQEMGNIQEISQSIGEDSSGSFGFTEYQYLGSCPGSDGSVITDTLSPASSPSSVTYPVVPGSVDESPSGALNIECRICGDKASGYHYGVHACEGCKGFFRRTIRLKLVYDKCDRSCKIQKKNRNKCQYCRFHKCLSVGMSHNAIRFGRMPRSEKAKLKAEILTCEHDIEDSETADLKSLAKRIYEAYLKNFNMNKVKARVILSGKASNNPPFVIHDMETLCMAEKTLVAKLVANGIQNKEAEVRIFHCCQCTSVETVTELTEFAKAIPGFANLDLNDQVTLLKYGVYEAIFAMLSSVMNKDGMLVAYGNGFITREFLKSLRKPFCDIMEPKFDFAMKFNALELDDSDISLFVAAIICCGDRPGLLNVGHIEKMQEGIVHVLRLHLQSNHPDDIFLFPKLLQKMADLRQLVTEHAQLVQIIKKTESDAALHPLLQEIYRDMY
The assay can be described thus: Agonist activity at human PPAR alpha by FRET assay. In kind it is functional. Put shortly:
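Human PPARα ligand binding domain (GST-tagged) association with biotin-labeled co-activator CBP; Eu-labeled anti-GST antibody and streptavidin-APC; incubated 2 h at rt in buffer with or without compound; fluorescence read at 615 or 655 nm emission, 340 nm excitation.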

Assay [2] concerns the target T2, Peroxisome proliferator-activated receptor gamma (Mus musculus, UniProt P37238).
T2 sequence (P37238 whole entry): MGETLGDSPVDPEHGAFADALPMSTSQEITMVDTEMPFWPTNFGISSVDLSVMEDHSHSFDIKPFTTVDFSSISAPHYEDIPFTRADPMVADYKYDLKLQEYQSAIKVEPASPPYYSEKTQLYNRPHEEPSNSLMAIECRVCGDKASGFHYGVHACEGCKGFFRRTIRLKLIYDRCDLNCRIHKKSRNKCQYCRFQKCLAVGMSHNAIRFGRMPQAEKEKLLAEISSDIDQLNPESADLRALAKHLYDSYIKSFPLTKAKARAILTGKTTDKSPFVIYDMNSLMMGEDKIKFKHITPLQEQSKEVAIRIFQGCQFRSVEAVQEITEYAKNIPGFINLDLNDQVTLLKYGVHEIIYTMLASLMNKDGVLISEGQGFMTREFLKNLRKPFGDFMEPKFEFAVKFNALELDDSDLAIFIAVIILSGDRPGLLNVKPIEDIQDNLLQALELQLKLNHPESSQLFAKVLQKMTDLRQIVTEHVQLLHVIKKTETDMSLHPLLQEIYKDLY
The assay can be described thus: Agonist activity at PPAR gamma in mouse 3T3L1 cells assessed as increase in insulin receptor by IRBA. The class given is functional, cell-based, 3T3-L1.

The target of assay [3] is T3, Peroxisome proliferator-activated receptor delta (Homo sapiens, UniProt Q03181).
T3 sequence (Q03181 whole entry): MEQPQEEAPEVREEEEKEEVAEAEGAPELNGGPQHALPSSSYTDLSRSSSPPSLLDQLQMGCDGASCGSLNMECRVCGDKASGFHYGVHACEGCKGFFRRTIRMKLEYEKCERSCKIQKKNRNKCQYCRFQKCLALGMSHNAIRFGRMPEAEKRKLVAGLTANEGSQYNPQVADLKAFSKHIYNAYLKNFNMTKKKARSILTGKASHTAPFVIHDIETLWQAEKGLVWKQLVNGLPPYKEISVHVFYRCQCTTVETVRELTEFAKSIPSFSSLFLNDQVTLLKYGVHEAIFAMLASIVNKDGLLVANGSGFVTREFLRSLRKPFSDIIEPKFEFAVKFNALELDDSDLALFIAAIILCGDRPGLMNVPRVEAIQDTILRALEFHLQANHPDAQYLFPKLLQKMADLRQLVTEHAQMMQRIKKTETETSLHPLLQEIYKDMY
The assay can be described thus: Agonist activity at human PPAR delta by FRET assay. In kind it is functional.

As for `O=C(O)C[C@@H]1CCc2cc(OCCCOc3ccc(-n4cncn4)cc3)ccc21`, in assay [1], the EC50 was above 10000 nM.

On to `O=C(O)C[C@@H]1CCc2cc(OCCCOc3ccc(-c4ccc(C(F)(F)F)cn4)cc3)ccc21`, for which the EC50 in assay [1] came to 2900 nM; in assay [2], 1800 nM; in assay [3], 0.95 nM.

With `CCCc1cc(-c2nc(OC(C)C)cs2)ccc1OCCCOc1ccc2c(c1)CC[C@H]2CC(=O)O`, the values for the EC50 in assay [1], in assay [2] and in assay [3] were 47 nM, 45 nM and 2.3 nM, respectively.

Turning to `CCOc1cc(C)ccc1OCCCOc1ccc2c(c1)CC[C@H]2CC(=O)O`, the EC50 in assay [1] is above 10000 nM; in assay [2] it was 1240 nM; in assay [3], 2.2 nM.

With `COc1cc(C#N)ccc1OCCCOc1ccc2c(c1)CC[C@H]2CC(=O)O`, the EC50 in assay [1] amounted to 7500 nM; in assay [2], 700 nM; in assay [3], 14 nM.

With `O=C(O)C[C@@H]1CCc2cc(OCCCOc3ccc(OC(F)(F)F)cc3)ccc21`, the concentration for a half-maximal effect (EC50) amounted to 6800 nM in assay [1], 1020 nM in assay [2] and 13 nM in assay [3].

For `Cc1coc2cc(OCCCOc3ccc4c(c3)CC[C@H]4CC(=O)O)ccc12`, the EC50 was above 10000 nM in assay [1], 1950 nM in assay [2] and 8 nM in assay [3].

On to `CCCc1cc(-c2nc(CC(=O)O)cs2)ccc1OCCCOc1ccc2c(c1)CC[C@H]2CC(=O)O`, for which the EC50 in assay [1] amounted to 2480 nM; in assay [2], 27 nM; in assay [3], 4.6 nM.

For `COc1cc(-c2nc(C(F)(F)F)cs2)ccc1OCCCOc1ccc2c(c1)CC[C@H]2CC(=O)O`, the EC50 in assay [1] was determined as 437 nM; in assay [2], 327 nM; in assay [3] it was 2.9 nM.

Regarding `CCc1csc(-c2ccc(OCCCOc3ccc4c(c3)CC[C@H]4CC(=O)O)cc2)n1`, the EC50 in assay [1] stood at 1280 nM; in assay [2], 874 nM; in assay [3], 4.4 nM.

As to `CCCc1c(OCCCOc2ccc3c(c2)CC[C@H]3CC(=O)O)ccc2c(C)noc12`, the 50% effective concentration (EC50) in assay [1] is above 10000 nM; in assay [2], 173 nM; in assay [3], 2.1 nM.

On to `COc1ccc(OCCCOc2ccc3c(c2)CC[C@H]3CC(=O)O)cc1`, for which the EC50 was above 10000 nM in assay [1], 3000 nM in assay [2] and 6.7 nM in assay [3].

As to `CCCc1cc(-c2nc(C)c(C(=O)O)s2)ccc1OCCCOc1ccc2c(c1)CC[C@H]2CC(=O)O`, the EC50 in assay [1] amounted to 1690 nM; in assay [2], 238 nM; in assay [3] it was 46 nM.

In the case of `COc1cc(-c2nc(C)c(C(=O)N(C)C)s2)ccc1OCCCOc1ccc2c(c1)CC[C@H]2CC(=O)O`, the concentration for a half-maximal effect (EC50) is 803 nM in assay [1] and 2.1 nM in assay [3].

As to `CCOc1nc(-c2ccc(OCCCOc3ccc4c(c3)CC[C@H]4CC(=O)O)c(OC)c2)sc1CC`, the EC50 in assay [1] is 520 nM; in assay [2], 362 nM; in assay [3] it was 5.4 nM.

Turning to `CCc1csc(-c2ccc(OCCCOc3ccc4c(c3)CC[C@H]4CC(=O)O)c(OC)c2)n1`, the half-maximal effective concentration (EC50) in assay [1] amounted to 254 nM; in assay [2], 65 nM; in assay [3], 2.5 nM.

In the case of `COc1csc(-c2ccc(OCCCOc3ccc4c(c3)CC[C@H]4CC(=O)O)cc2)n1`, the 50% effective concentration (EC50) in assay [1] amounted to 5800 nM; in assay [2] it was 300 nM; in assay [3], 1.3 nM.

`CCCc1c(OCCCOc2ccc3c(c2)CC[C@H]3CC(=O)O)ccc2c1ccn2C`: the half-maximal effective concentration (EC50) in assay [1] was above 10000 nM; in assay [2] it was above 10000 nM; in assay [3], 29 nM.

As to `O=C(O)C[C@@H]1CCc2cc(OCCCOc3ccc4c(c3)ONC4(O)C(F)(F)F)ccc21` (stereo not given in full), the EC50 in assay [1] was above 10000 nM; in assay [2] it was 5000 nM; in assay [3], 67 nM.

With `CCCc1cc(-c2nc(C)c(C(=O)N(C)C)s2)ccc1OCCCOc1ccc2c(c1)CC[C@H]2CC(=O)O`, the EC50 in assay [1] stood at 140 nM; in assay [2] it was 17 nM; in assay [3], 4.4 nM.

Consider `CCCc1ccccc1OCCCOc1ccc2c(c1)CC[C@H]2CC(=O)O`, for which the figures for the half-maximal effective concentration (EC50) in assay [1], in assay [2] and in assay [3] were above 10000 nM, 1520 nM and 2.4 nM, respectively.

For `COc1cc(-c2nc3c(s2)CCCO3)ccc1OCCCOc1ccc2c(c1)CC[C@H]2CC(=O)O`, the half-maximal effective concentration (EC50) came out at 328 nM in assay [1], 181 nM in assay [2] and 1.3 nM in assay [3].

With `O=C(O)C[C@@H]1CCc2cc(OCCCOc3ccc(-c4ccccc4)cc3)ccc21`, the EC50 in assay [1] was above 10000 nM; in assay [3] it was 43 nM.

Regarding `O=C(O)C[C@@H]1CCc2cc(OCCCOc3ccc4cnoc4c3)ccc21`, the EC50 was above 10000 nM in assay [1], above 10000 nM in assay [2] and 828 nM in assay [3].

As to `C=CCc1c(OCCCOc2ccc3c(c2)CC[C@H]3CC(=O)O)ccc2[nH]ccc12`, the results for the EC50 in assay [1], in assay [2] and in assay [3] were above 10000 nM, 3300 nM and 18 nM, respectively.

For the compound `CCCc1cc(-c2nccs2)ccc1OCCCOc1ccc2c(c1)CC[C@H]2CC(=O)O`, the results for the EC50 in assay [1], in assay [2] and in assay [3] were 111 nM, 48 nM and 1.6 nM, respectively.

With `Cc1nc(-c2ccc(OCCCOc3ccc4c(c3)CC[C@H]4CC(=O)O)cc2)sc1C(=O)O`, the EC50 in assay [1] came out at 10000 nM; in assay [2] it was 312 nM; in assay [3], 218 nM.

Turning to `O=C(O)C[C@@H]1CCc2cc(OCCCOc3ccc(-c4ccoc4)cc3)ccc21`, the figures for the EC50 in assay [1], in assay [2] and in assay [3] were 3270 nM, 4100 nM and 3.8 nM, respectively.

On to `COc1cccc(OCCCOc2ccc3c(c2)CC[C@H]3CC(=O)O)c1`, for which the EC50 in assay [1] is above 10000 nM; in assay [3] it was 117 nM.

For the compound `Cc1ccc(OCCCOc2ccc3c(c2)CC[C@H]3CC(=O)O)c(C)c1`, the EC50 in assay [1] was determined as 9360 nM; in assay [2], 2180 nM; in assay [3] it was 4.6 nM.

Take `Cc1noc2cc(OCCCOc3ccc4c(c3)CC[C@H]4CC(=O)O)ccc12`: the EC50 was above 10000 nM in assay [1], 3660 nM in assay [2] and 16 nM in assay [3].

With `O=C(O)C[C@@H]1CCc2cc(OCCCOc3ccc(-c4cncnc4)cc3)ccc21`, the EC50 in assay [1] was 7280 nM; in assay [2] it was 970 nM; in assay [3], 11 nM.

With `CCOc1csc(-c2ccc(OCCCOc3ccc4c(c3)CC[C@H]4CC(=O)O)c(OC)c2)n1`, the EC50 amounted to 1350 nM in assay [1], 920 nM in assay [2] and 3.4 nM in assay [3].

With `CCCc1cc(-c2nc(C(C)(C)C)cs2)ccc1OCCCOc1ccc2c(c1)CC[C@H]2CC(=O)O`, the half-maximal effective concentration (EC50) was 87 nM in assay [1], 18 nM in assay [2] and 11 nM in assay [3].

Take `Cc1cccc(OCCCOc2ccc3c(c2)CC[C@H]3CC(=O)O)c1`: the EC50 was above 10000 nM in assay [1], 8000 nM in assay [2] and 56 nM in assay [3].

Take `COc1cc(-c2nccs2)ccc1OCCCOc1ccc2c(c1)CC[C@H]2CC(=O)O`: the figures for the EC50 in assay [1] and in assay [2] were 255 nM and 374 nM, respectively.

Turning to `CCCc1cc(Oc2ccccc2)ccc1OCCCOc1ccc2c(c1)CC[C@H]2CC(=O)O`, the EC50 in assay [1] was above 10000 nM; in assay [3] it was 1.9 nM.

With `COc1cc(-c2nc3ccccc3s2)ccc1OCCCOc1ccc2c(c1)CC[C@H]2CC(=O)O`, the EC50 in assay [1] stood at 526 nM; in assay [3], 5.2 nM.

For the compound `CC(=O)Nc1cc(-n2ccnn2)ccc1OCCCOc1ccc2c(c1)CC[C@H]2CC(=O)O`, the EC50 in assay [1] was 9200 nM; in assay [2], 5600 nM.

For the compound `CCCc1cc(C(F)(F)F)ccc1OCCCOc1ccc2c(c1)CC[C@H]2CC(=O)O`, the concentration for a half-maximal effect (EC50) was 1140 nM in assay [1] and 1.6 nM in assay [3].
